Calls of active or inactive are those of the source. The rule behind the calls is not given here.
Tests used:
[1] = system: Enterococcus faecalis; test: Antibacterial activity against vancomycin-susceptible Enterococcus faecalis EF 12704 assessed as log reduction in bacterial count at 12 mg/l after 24 hrs by time kill assay; type: functional
In short: (§1)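 Time-kill experiments used an inoculum of 5 × 10^6 CFU/ml, with bacterial counts followed over 24 h.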

[2] = system: Enterococcus faecalis; test: Antibacterial activity against vancomycin-susceptible Enterococcus faecalis EF 12704 infected in New Zealand White rabbit assessed as reduction of bacterial count in aortic valve vegetations at 10 mg/kg, administered through ear vein every 12 hrs for 4 days (reference value: 8.56 +/- 0.74 CFU/g); type: functional
In short: (§2)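 New Zealand White rabbits were anesthetized and given left-ventricular catheters. Endocarditis was induced 24 h later with 10^8 CFU E. faecalis. From 24 h post-inoculation, drug was given via the marginal ear vein by computer-controlled pump, simulating human pharmacokinetics of 600 mg every 12 h (10 mg/kg/12 h). After 4 days, aortic vegetations were excised, weighed, homogenized in 0.5 ml saline and cultured quantitatively on agar for 24 h at 37°C.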

[3] = system: Enterococcus faecalis; test: Antibacterial activity against vancomycin-susceptible Enterococcus faecalis EF 12704 infected in New Zealand White rabbit assessed as log reduction of bacterial count in aortic valve vegetations at 10 mg/kg, administered through ear vein every 12 hrs for 4 days; type: functional; in short: as §2
[4] = system: Enterococcus faecalis; test: Antibacterial activity against vancomycin-susceptible Enterococcus faecalis EF 12704 assessed as bactericidal activity at 25 mg/l after 24 hrs by time kill assay; type: functional, organism-based; in short: as §1
[5] = system: Enterococcus faecalis; test: Antibacterial activity against vancomycin-susceptible Enterococcus faecalis EF 12704 infected in New Zealand White rabbit assessed as reduction of bacterial count in aortic valve vegetations administered through ear vein every 12 hrs for 4 days (reference value: 8.56 +/- 0.74 CFU/g); type: functional
[6] = system: Enterococcus faecalis; test: Antibacterial activity against vancomycin-resistant Enterococcus faecalis EF NJ1 assessed as bactericidal activity at 25 mg/l after 24 hrs by time kill assay; type: functional, organism-based; in short: as §1
[7] = system: Enterococcus faecalis; test: Antibacterial activity against vancomycin-resistant Enterococcus faecalis EF NJ1 infected in New Zealand White rabbit assessed as reduction of bacterial count in aortic valve vegetations administered through ear vein every 12 hrs for 4 days (reference value: 8.60 +/- 0.54 CFU/g); type: functional
[8] = system: Enterococcus faecalis; test: Antibacterial activity against vancomycin-resistant Enterococcus faecalis EF NJ1 infected in New Zealand White rabbit assessed as log reduction of bacterial count in aortic valve vegetations at 10 mg/kg, administered through ear vein every 12 hrs for 4 days; type: functional; in short: as §2

Compound CC(=O)NC[C@H]1CN(c2ccc(N3CCOCC3)c(F)c2)C(=O)O1 [LINEZOLID] has a log10CFU/ml [1] of 1, a log10CFU/g [2] of 6.88 and a log10CFU/g [3] of over 3.
For CN[C@H](CC(C)C)C(=O)N[C@H]1C(=O)N[C@@H](CC(N)=O)C(=O)N[C@H]2C(=O)N[C@H]3C(=O)N[C@H](C(=O)N[C@H](C(=O)O)c4cc(O)cc(O)c4-c4cc3ccc4O)[C@H](O)c3ccc(c(Cl)c3)Oc3cc2cc(c3O[C@@H]2O[C@H](CO)[C@@H](O)[C@H](O)[C@H]2O[C@H]2C[C@](C)(N)[C@H](O)[C@H](C)O2)Oc2ccc(cc2Cl)[C@H]1O [VANCOMYCIN], the Activity [4] was “inactive”, the log10CFU/g [5] was 6.7 and the Activity [6] was “inactive”. The log10CFU/g [7] was 8.01, the log10CFU/g [3] was 2 and the log10CFU/g [8] was 2.

Reference: ChEMBL document CHEMBL1649273, “In vivo activity of a novel anti-methicillin-resistant Staphylococcus aureus cephalosporin, ceftaroline, against vancomycin-susceptible and -resistant Enterococcus faecalis strains in a rabbit endocarditis model: a comparative study with linezolid and vancomycin” (2009)
